Reference: ChEMBL document CHEMBL1128599, “Nucleoside conjugates. 14. Synthesis and antitumor activity of 1-beta-D-arabinofuranosylcytosine conjugates of ether lipids with improved water solubility” (J Med Chem, 1995)
Where “and” joins values, the source holds several entries; their conditions need not be identical. Equal values may be shown once.

Tests used:
[1] = Solubility in water determined by UV absorption at 272 nm; assay type: physicochemical; conditions: read-out: S
Mus musculus [2] = assay: Number of mice (out of 6 mice) survived after treatment with 200 mg/kg/day of compound on a 1 day treatment schedule for 45 days; assay type: functional
How it was run: (§1)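 Groups of 6 male DBA/2Ros mice (20–29 g) were inoculated ip on day 0 with 1 × 10⁶ L1210 cells. Conjugate was given ip as a shaken or sonicated aqueous solution from day 1, over a wide dose range. Optimal-dose results are reported as ILS = (T/C − 1) × 100 from median survival, or as 45-day survivors.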

Mus musculus [3] = assay: Number of mice (out of 6 mice) survived after treatment with 200 mg/kg/day of compound on a 1,7 day treatment schedule for 45 days; assay type: functional; how it was run: as §1
Mus musculus [4] = assay: Antitumor activity at 150 mg/kg/day on 1, 5, 9 day treatment schedule, qd against L1210 infected mice was expressed as increase in life span (ILS); assay type: functional; conditions: L1210, 216 h; how it was run: as §1
Mus musculus [5] = assay: Antitumor activity at 200 mg/kg/day on a 1,7 day treatment schedule, qd against L1210 infected mice was expressed as increase in life span (ILS); assay type: functional; how it was run: as §1
Mus musculus [6] = assay: Antitumor activity at 200 mg/kg/day on a 1 day treatment schedule, qd against L1210 infected mice was expressed as increase in life span (ILS); assay type: functional; conditions: L1210, 24 h; how it was run: as §1
Mus musculus [7] = assay: Number of mice (out of 6 mice) survived after treatment with 150 mg/kg/day of compound on 1, 5, 9 day treatment schedule for 45 days; assay type: functional; how it was run: as §1
Mus musculus [8] = assay: Number of mice (out of 6 mice) survived after treatment with 150 mg/kg/day of compound on 1, 5, 9 day by sonication method treatment schedule for 45 days; assay type: functional
How it was run: (§2)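 L1210 cells (1 × 10⁶) were inoculated ip into male DBA/2Ros mice (20–29 g, 6 per group) on day 0. Ip dosing began day 1. Conjugate in water suspension was sonicated 2 min (20–60 °C), then 0.22 μm filtered. Over a 45-day observation, read-outs were median survival T/C, ILS = (T/C − 1) × 100, or number alive at day 45.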

Mus musculus [9] = assay: Antitumor activity at 300 mg/kg/day on a 1 day treatment schedule, qd against L1210 infected mice by sonication method was expressed as increase in life span (ILS); assay type: functional; conditions: L1210, 24 h; how it was run: as §2
Mus musculus [10] = assay: Antitumor activity at 300 mg/kg/day on a 1 day treatment schedule, qd against L1210 infected mice by shaking method was expressed as increase in life span (ILS); assay type: functional; conditions: L1210, 24 h
How it was run: (§3)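 Male DBA/2Ros mice (20–29 g, groups of 6) got 1 × 10⁶ L1210 leukemia cells ip on day 0. Ip treatment started day 1. Conjugate was shaken in sterile water for 2 h at room temperature, then 0.22 μm filtered. Mice were observed 45 days. Read-outs were median survival T/C with ILS = (T/C − 1) × 100, or 45-day survivors.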

Mus musculus [11] = assay: Number of mice (out of 6 mice) survived after treatment with 150 mg/kg/day of compound on 1, 5, 9 day by shaking method treatment schedule for 45 days; assay type: functional; how it was run: as §3
Mus musculus [12] = assay: Number of mice (out of 6 mice) survived after treatment with 300 mg/kg/day of compound on a 1 day by shaking method treatment schedule for 45 days; assay type: functional; how it was run: as §3
Mus musculus [13] = assay: Number of mice (out of 6 mice) survived after treatment with 300 mg/kg/day of compound on a 1 day by sonication method treatment schedule for 45 days; assay type: functional; how it was run: as §2
Mus musculus [14] = assay: Antitumor activity at 150 mg/kg/day on 1, 5, 9 day treatment schedule, qd against L1210 infected mice by sonication method was expressed as increase in life span (ILS); assay type: functional; conditions: L1210, 216 h; how it was run: as §2
Mus musculus [15] = assay: Antitumor activity at 150 mg/kg/day on 1, 5, 9 day treatment schedule, qd against L1210 infected mice by shaking method was expressed as increase in life span (ILS); assay type: functional; conditions: L1210, 216 h; how it was run: as §3
Mus musculus [16] = assay: Antitumor activity at 300 mg/kg/day on a 1,7 day treatment schedule, qd against L1210 infected mice was expressed as increase in life span (ILS); assay type: functional; how it was run: as §1
Mus musculus [17] = assay: Antitumor activity at 300 mg/Kg/day on a 1 day treatment schedule, qd against L1210 infected mice was expressed as increase in life span (ILS); assay type: functional; conditions: L1210, 24 h; how it was run: as §1
Mus musculus [18] = assay: Number of mice (out of 6 mice) survived after treatment with 300 mg/kg/day of compound on a 1 day treatment schedule for 45 days; assay type: functional; how it was run: as §1
Mus musculus [19] = assay: Antitumor activity at 300 mg/kg/day on a 1,7 day treatment schedule, qd against L1210 infected mice by shaking method was expressed as increase in life span (ILS); assay type: functional; how it was run: as §3
Mus musculus [20] = assay: Antitumor activity at 200 mg/kg/day on a 1 day treatment schedule, qd against L1210 infected mice by shaking method was expressed as increase in life span (ILS); assay type: functional; conditions: L1210, 24 h; how it was run: as §3
Mus musculus [21] = assay: Antitumor activity at 200 mg/kg/day on a 1 day treatment schedule, qd against L1210 infected mice by sonication method was expressed as increase in life span (ILS); assay type: functional; conditions: L1210, 24 h; how it was run: as §2
Mus musculus [22] = assay: Number of mice (out of 6 mice) survived after treatment with 300 mg/kg/day of compound on a 1,7 day treatment schedule for 45 days; assay type: functional; how it was run: as §1

Row | Structure (SMILES) | solubility [1] | No. of mice (Mus musculus [2]) | ILS at 150 mg/kg/day (Mus musculus [4]) | ILS at 200 mg/kg/day (Mus musculus [6]) | No. of mice (Mus musculus [7]) | No. of mice (Mus musculus [18]) | other results
1 | CCCCCCCCCCCCCCCC(=O)OC(COCCCCCCCCCCCC)COP(=O)([O-])OP(=O)([O-])OC[C@H]1OC(n2ccc(N)nc2=O)[C@@H](O)[C@@H]1O.[Na+].[Na+] (stereo not given in full) | > 131 mM | 0 | > 313% | 128% | 3 |  | No. of mice (Mus musculus [3]): 0; ILS at 200 mg/kg/day (Mus musculus [5]): 286%
2 | CCCCCCCCCCCCCCCCOCC(COP(=O)([O-])OP(=O)([O-])OC[C@H]1OC(n2ccc(N)nc2=O)[C@@H](O)[C@@H]1O)OC(=O)CCCCCCCCCCCCC.[Na+].[Na+] (stereo not given in full) | > 107 mM |  |  |  |  |  | No. of mice (Mus musculus [8]): 4; ILS at 300 mg/kg/day (Mus musculus [9]): > 464%; ILS at 300 mg/kg/day (Mus musculus [10]): 258%; No. of mice (Mus musculus [11]): 5; No. of mice (Mus musculus [12]): 1; No. of mice (Mus musculus [13]): 3; ILS at 150 mg/kg/day (Mus musculus [14]): > 463%; ILS at 150 mg/kg/day (Mus musculus [15]): > 463%
3 | CCCCCCCCCCCCCCCCOCC(COP(=O)([O-])OP(=O)([O-])OC[C@H]1OC(n2ccc(N)nc2=O)[C@@H](O)[C@@H]1O)OC(=O)CCCCCCCCCCC.[Na+].[Na+] (stereo not given in full) | > 132 mM |  | > 463% |  | 5 | 0 | No. of mice (Mus musculus [3]): 3; ILS at 300 mg/kg/day (Mus musculus [16]): > 350%; ILS at 300 mg/kg/day (Mus musculus [17]): 119%
4 | CCCCCCCCCCCCCC(=O)OC(COCCCCCCCCCCCC)COP(=O)([O-])OP(=O)([O-])OC[C@H]1OC(n2ccc(N)nc2=O)[C@@H](O)[C@@H]1O.[Na+].[Na+] (stereo not given in full) | > 146 mM | 0 | > 394% | 69% | 3 |  | 
5 | CCCCCCCCCCCCCCCC(=O)OC(COCCCCCCCCCCCCCC)COP(=O)([O-])OP(=O)([O-])OC[C@H]1OC(n2ccc(N)nc2=O)[C@@H](O)[C@@H]1O.[Na+].[Na+] (stereo not given in full) | > 43 mM | 2 and 1 |  |  | 3 and 5 | 4 and 2 | ILS at 300 mg/kg/day (Mus musculus [19]): 107%; ILS at 200 mg/kg/day (Mus musculus [20]): 275%; ILS at 300 mg/kg/day (Mus musculus [9]): > 206%; ILS at 300 mg/kg/day (Mus musculus [10]): > 543%; ILS at 200 mg/kg/day (Mus musculus [21]): 206%; No. of mice (Mus musculus [22]): 1; ILS at 150 mg/kg/day (Mus musculus [14]): > 463%; ILS at 150 mg/kg/day (Mus musculus [15]): > 350%
6 | CCCCCCCCCCCCCCCCOCC(COP(=O)([O-])OP(=O)([O-])OC[C@H]1OC(n2ccc(N)nc2=O)[C@@H](O)[C@@H]1O)OC(=O)CCCCCCCCCCCCCCC.[Na+].[Na+] (stereo not given in full) | 0.13 mM | 3 | 306% | > 250% | 3 |  | 
7 | CCCCCCCCCCCCCCOCC(COP(=O)([O-])OP(=O)([O-])OC[C@H]1OC(n2ccc(N)nc2=O)[C@@H](O)[C@@H]1O)OC(=O)CCCCCCCCCCCCC.[Na+].[Na+] (stereo not given in full) | > 121 mM |  | 125% |  | 1 | 0 | ILS at 300 mg/kg/day (Mus musculus [17]): 178%
